The entries come from a sample that favours hits as a whole.
CDK5 inh: inhibitors of human CDK5/p35 kinase, primary screen, biochemical, single concentration; Cyclin-dependent kinase 5 (Homo sapiens) + Cyclin-dependent kinase 5 activator 1 (Homo …; Recombinant CDK5/p35, ADP-Glo luminescence, 60 min; inhibition, % at 10 µM; 330,000 compounds, 0.01% hits;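 active means highest replicate inhibition of at least 50% and at least 75% of replicates reaching 50%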;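 further: plate controls were DMSO neutral control for no effect and GW8510 at 10 µM for full effect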
GSK3 alpha inh: blockers of GSK3A enzyme activity – biochemical, luminescence, cell-free homogeneous, HTS, primary screen | inhibition, % at 10 µM | Glycogen synthase kinase-3 alpha (Homo sapiens), P49840 | 320,000 compounds, 0.1% hits | GSK-3 alpha kinase, ADP-Glo luminescence, 60 min | AID 2650, 2010;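 active means more than half of replicates show inhibition above 20%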;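 further: GST-tagged GSK-3 alpha with peptide substrate and 25 µM ATP; 0% = DMSO neutral wells and 100% = GW8510 positive control wells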
Target sequence (P49840 whole entry, looked up): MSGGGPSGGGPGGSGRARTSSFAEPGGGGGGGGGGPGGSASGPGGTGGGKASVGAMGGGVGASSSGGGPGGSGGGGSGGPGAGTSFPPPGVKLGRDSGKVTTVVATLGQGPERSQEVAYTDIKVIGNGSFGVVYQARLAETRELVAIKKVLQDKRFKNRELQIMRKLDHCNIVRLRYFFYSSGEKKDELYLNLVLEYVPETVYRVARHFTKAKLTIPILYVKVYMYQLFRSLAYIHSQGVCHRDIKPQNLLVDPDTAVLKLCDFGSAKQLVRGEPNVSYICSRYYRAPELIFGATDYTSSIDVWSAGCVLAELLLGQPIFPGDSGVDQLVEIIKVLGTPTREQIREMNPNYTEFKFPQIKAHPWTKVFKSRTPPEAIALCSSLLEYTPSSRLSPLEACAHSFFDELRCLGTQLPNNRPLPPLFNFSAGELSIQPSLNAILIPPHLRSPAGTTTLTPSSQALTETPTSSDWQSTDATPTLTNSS
STK33 inh: inhibitors of purified STK33 kinase, primary screen, biochemical, ADP-Glo luminescence, homogeneous, cell-free | MBP phosphorylation | inhibition, % at 10 µM | 320,000 compounds, 0.073% hits;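 active means inhibition at or above 25%, using the most active replicate where run in duplicate; inactive means inhibition below 25%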
Dyrk1A ADPGlo: rat Dyrk1A kinase inhibitors, primary screen, biochemical, single point, plate reader | inhibition, % at 12.5 µM | ADP-Glo luminescence, NFATc1 peptide | Dual specificity tyrosine-phosphorylation-regulated kinase 1A (Rattus norvegicus), Q63470 | AID 504441, 2011 | 310,000 compounds, 0.43% hits; in the data active means inhibition above about 50%;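 further: plate controls were vehicle with enzyme for no effect and no enzyme for full effect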
GSK3beta inhib: human GSK3beta kinase inhibitors, primary screen, biochemical, cell-free homogeneous, HTS; Glycogen synthase kinase-3 beta (Homo sapiens), P49841; GST-GSK3beta kinase, ADP-Glo luminescence, 60 min; stronger effect = lower value; activity score (negative = inhibition), % at 10 µM; 300,000 compounds, 0.038% hits;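 active means more than half of replicate wells score below -50%, meaning over 50% inhibition versus plate controls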;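 further: 0% = median DMSO wells and -100% = median GW8510 positive control wells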
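test system = GST-tagged human GSK3beta kinase, cell-free | reagent = 25 µM ATP with peptide substrate | dosing = one dose of 10 µM per compound | schedule = 60 min reaction, RT | detection = luminescent ADP-Glo measurement of ADP formed | control set = DMSO neutral wells and GW8510 at 20 µM as positive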
ADP-Glo artifact: ADP-Glo luciferase interference without Dyrk1A, dose response, artefact control for Dyrk1A inhibitor project, biochemical, luminescence, cherry-pick, set 02. AC50, µM (doses to about 12 µM), inactives show at the highest dose activity change, negative = inhibition. 1,300 tested, under 10 active. shares compounds with Dyrk1A ADPGlo. AID 588348, 2011. ADP-Glo luciferase artifact assay, no Dyrk1A;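 active means fitted half-maximal dose AC50 no more than ten times the top valid tested dose, with luminescence dropping as dose rises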
The depositor's hits bear a star.

For Brc1ccc2[nH]c3c(c2c1)CCC3 the results were CDK5 inh 0.1, GSK3 alpha inh -1.8, STK33 inh 0.5 and GSK3beta inhib -2.1.
`O=C1NC(=O)C(c2ccccc2[N+](=O)[O-])=C1Nc1ccc(O)c(Cl)c1` gave CDK5 inh 66.5*, STK33 inh 13.9, Dyrk1A ADPGlo 86.9* and ADP-Glo artifact 7.5%.
COc1cccc(-c2nnc3sc(C4CCCCC4)nn23)c1 was read as CDK5 inh 0.5, GSK3 alpha inh 19.9, STK33 inh -0.8, Dyrk1A ADPGlo 52.6*, GSK3beta inhib -27.9 and ADP-Glo artifact 6.1%.
For O=C(Nc1c(Cl)cc2c(c1Cl)Cc1cc([N+](=O)[O-])ccc1-2)C(Cl)Cl the results were CDK5 inh 2.4 and Dyrk1A ADPGlo 2.9.
`CCN1CCN(S(=O)(=O)c2ccc(Cl)c(C(=O)Oc3ccc(CC(=O)OC)cc3)c2)CC1` gave CDK5 inh 1.2 and Dyrk1A ADPGlo -1.4.
`COc1ccc(-c2cc(=O)[nH]c(=O)[nH]2)cc1` gave CDK5 inh -1.5, GSK3 alpha inh 7.2, STK33 inh 1.1, Dyrk1A ADPGlo 29.2 and GSK3beta inhib 1.2.
Screening CCCCCCCCN1[C@@H](CC(=O)OC)c2cc(C(F)(F)F)ccc2S1(=O)=O returned CDK5 inh 1.4, GSK3 alpha inh -1.6, STK33 inh -0.7, Dyrk1A ADPGlo 50.4*, GSK3beta inhib -2.3 and ADP-Glo artifact 6.2%.
For O=C(Nc1nc2ccc([N+](=O)[O-])cc2s1)C1CCCO1 (stereo unspecified) the results were CDK5 inh -0.3, GSK3 alpha inh -1.0, STK33 inh 5.2, Dyrk1A ADPGlo 65.9*, GSK3beta inhib -2.8 and ADP-Glo artifact 7.8%.
`NC1=NC(=O)/C(=C/c2cccs2)S1` gave CDK5 inh 0.6, GSK3 alpha inh 2.4, STK33 inh 1.4, Dyrk1A ADPGlo 53.0*, GSK3beta inhib 1.3 and ADP-Glo artifact 11.1%.
For CC(C)C[C@H]1COCCS(=O)(=O)N1Cc1cccc(Cl)c1 the results were CDK5 inh 0.7, GSK3 alpha inh 5.8, STK33 inh 0.3, Dyrk1A ADPGlo 50.6*, GSK3beta inhib -7.2 and ADP-Glo artifact 8.4%.
For C(C#CCN1CCOCC1)#CCN1CCOCC1 the results were CDK5 inh 1.6 and Dyrk1A ADPGlo -3.5.
Screening CC1CCC(NC(=O)c2cc(S(=O)(=O)N3CCCCC3)c[nH]2)CC1 (stereo unspecified) returned CDK5 inh -0.1, GSK3 alpha inh 1.4, STK33 inh -1.5, Dyrk1A ADPGlo 56.8*, GSK3beta inhib 4.0 and ADP-Glo artifact 7.7%.
`CCCn1cnc2scc(-c3ccc(OC)cc3)c2c1=O` gave CDK5 inh 0.5, GSK3 alpha inh 9.2, STK33 inh 1.5, Dyrk1A ADPGlo 60.1*, GSK3beta inhib -2.7 and ADP-Glo artifact 3.1%.
COc1ccc(-c2nn(-c3ccccc3)cc2CO)cc1 was read as CDK5 inh 2.2, GSK3 alpha inh -0.7, STK33 inh 0.5, Dyrk1A ADPGlo 62.1*, GSK3beta inhib -1.3 and ADP-Glo artifact 12.9%.
For Oc1ccc(Br)cc1-c1cc(-c2ccccc2Cl)[nH]n1 the results were CDK5 inh -1.0, GSK3 alpha inh -0.7, STK33 inh -2.3, Dyrk1A ADPGlo -2.9 and GSK3beta inhib 0.9.
Screening COc1ccc2c3c([nH]c2c1)C(C)N(CCC(=O)NN)CC3 (stereo unspecified) returned CDK5 inh -0.1, GSK3 alpha inh -0.3, STK33 inh 1.5, Dyrk1A ADPGlo 74.2*, GSK3beta inhib 3.5 and ADP-Glo artifact 9.6%.
Oc1ccc2ccc3[nH]cnc3c2c1 was read as CDK5 inh 5.2, GSK3 alpha inh 3.0, STK33 inh 8.8, Dyrk1A ADPGlo 79.8*, GSK3beta inhib 2.9 and ADP-Glo artifact 10.5%.
O=C(Nc1nc2ccc(Cl)cc2s1)C1CCCO1 (stereo unspecified) was read as CDK5 inh -1.6, GSK3 alpha inh 0.8, STK33 inh 8.6, Dyrk1A ADPGlo 76.2*, GSK3beta inhib -4.1 and ADP-Glo artifact 8.9%.
Screening Cc1cccc(C(CC(=O)NCc2ccco2)c2ccccc2)c1O (stereo unspecified) returned CDK5 inh -1.0, GSK3 alpha inh -2.9, STK33 inh -1.0, Dyrk1A ADPGlo -0.5 and GSK3beta inhib -0.6.
`O=C1N=C(N2CCOCC2)S/C1=C/c1cccs1` gave CDK5 inh 1.1, GSK3 alpha inh 1.4, STK33 inh -0.8, Dyrk1A ADPGlo 24.6 and GSK3beta inhib 3.3.
For CC1CC(C)C(=NNC(N)=O)C(C(O)CC2CCC(=O)NC2=O)C1 (stereo unspecified) the results were CDK5 inh -2.8 and Dyrk1A ADPGlo -0.1.
Screening CC(C)Oc1ccc(C(CC(=O)NCc2ccco2)c2ccccc2)cc1 (stereo unspecified) returned CDK5 inh -0.7, GSK3 alpha inh -2.3, STK33 inh -0.6, Dyrk1A ADPGlo 55.1*, GSK3beta inhib -2.1 and ADP-Glo artifact 6.9%.
COc1ccc(-c2ccc3c(c2)C2CC3CCN2)cc1 (stereo unspecified) was read as CDK5 inh -1.0.
For Cc1noc(NS(=O)(=O)c2ccc(N/C=C\C(=O)c3ccc(Br)cc3)cc2)c1C the results were CDK5 inh 0.1, GSK3 alpha inh -1.9, STK33 inh 3.0, Dyrk1A ADPGlo 63.0*, GSK3beta inhib 2.5 and ADP-Glo artifact 6.5%.
Screening COc1ccc(OCC(=O)Nc2ccc(Cl)cc2)cc1 returned CDK5 inh 1.7, GSK3 alpha inh -1.8, STK33 inh -0.2, Dyrk1A ADPGlo 0.0 and GSK3beta inhib -0.3.
`O=[N+]([O-])c1ccc2c(c1)C(=NO)c1cc(F)ccc1-2` gave CDK5 inh 4.2, Dyrk1A ADPGlo 68.5* and ADP-Glo artifact 11.5%.
`COc1ccc(CN(C)C(=O)c2cccc(S(=O)(=O)N3CCCc4ccccc43)c2)c(OC)c1OC` gave CDK5 inh 2.1 and Dyrk1A ADPGlo -6.1.
O=C(Nc1ccccc1)[C@@H]1CC=C[C@@H]2CCN(Cc3ccccc3)C(=O)[C@@H]21 was read as CDK5 inh -3.3, GSK3 alpha inh -2.1, STK33 inh 0.7, Dyrk1A ADPGlo 1.4 and GSK3beta inhib -2.1.
For Cc1nnc2c3ccccc3c(-c3cccs3)nn12 the results were CDK5 inh -0.8, Dyrk1A ADPGlo 60.4*, GSK3beta inhib -15.2 and ADP-Glo artifact 7.4%.
For O=C(Nc1ccncc1)c1c(Cl)cccc1Cl the results were CDK5 inh 3.8, GSK3 alpha inh -0.8, STK33 inh -2.3 and Dyrk1A ADPGlo -3.0.
CCCCCCCCN1[C@@H](CC(C)=O)c2cc(C(F)(F)F)ccc2S1(=O)=O was read as CDK5 inh 0.0, GSK3 alpha inh -2.1, STK33 inh 0.3, Dyrk1A ADPGlo 4.7 and GSK3beta inhib 2.9.

High-throughput results (PubChem BioAssay)
